Experimental data as given in ChEMBL document CHEMBL5357040, “Synthesis and migrastatic activity of cytochalasin analogues lacking a macrocyclic moiety” (RSC Med Chem, 2024).
The source made the active and inactive calls. No cut-off for these calls is given here.

How the values were obtained:
[1] = Inhibition of actin (unknown origin) polymerization at 10 uM by spectrophotometer analysis; details: Homo sapiens
Method in brief: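 Pyrene-labelled actin (0.4 mg mL⁻¹) in G-buffer with compound at 10 μM or DMSO control; polymerization started with 10× actin polymerization buffer. Fluorescence (ex 360 nm, em 420 nm) followed over time until plateau.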

BLM = experiment: Migrastatic activity against human BLM cells assessed as decrease in cell migration at 10 uM incubated for 24 hrs by spheroid invasion assay; type: functional, cell-based
Method in brief: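 BLM spheroids formed over 2 days, embedded singly in 1.5 mg mL⁻¹ rat-tail type I collagen (1× DMEM, 1% FBS), polymerized at 37 °C, overlaid with medium; 10 μM treatment. Imaged at 0 and 24 h; invasiveness as spheroid area increase. Three independent experiments, ≥8 spheroids each; one-way ANOVA.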

HT-1080 [2] = experiment: Inhibition of actin in human HT-1080 cells assessed as effect on actin cytoskeleton at 10 uM incubated for 2 mins by fluorescence microscopic analysis; type: cell-based
Method in brief: (§1)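 HT1080 cells on glass-bottom plates stained with SPY650-FastAct; untreated cells imaged every 20 s for 15 min, then compound (10 or 50 μM) added to same well and recorded 15 min at 20 s/frame by fluorescence time-lapse; actin cytoskeleton and morphology assessed from video.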

HT-1080 [3] = experiment: Effect on cell morphology in human HT-1080 cells at 50 uM incubated for 5 mins by fluorescence microscopic analysis; type: functional, cell-based; method in brief: as §1
HT-1080 [4] = experiment: Inhibition of actin in human HT-1080 cells assessed as effect on actin cytoskeleton at 10 uM incubated for 5 mins by fluorescence microscopic analysis; type: cell-based; method in brief: as §1

Row | SMILES | inhibition [1] | Activity (BLM) | inhibition (HT-1080 [2]) | Activity (HT-1080 [3]) | inhibition (HT-1080 [4])
1 | CC1=C[C@H](CCOCCc2ccccc2)[C@]2(CO)C(=O)N[C@@H](Cc3ccccc3)[C@@H]2[C@@H]1C | Active | Active | – | – | –
2 | C=C1[C@@H](C)[C@H]2[C@H](Cc3ccccc3)NC(=O)[C@]23OC(=O)/C=C/[C@H](O)CCC[C@@H](C)C/C=C/[C@H]3[C@@H]1O | – | inactive | Active | – | –
3 | C=C1[C@@H](C)[C@H]2[C@H](Cc3ccccc3)NC(=O)[C@@]2(C(=O)OC)[C@@H](CCOCCc2ccccc2)[C@@H]1O | Active | Active | inactive | Active | Active
4 | C=C1[C@@H](C)[C@H]2[C@H](Cc3ccccc3)NC(=O)[C@]23[C@H](OC(C)=O)/C=C/[C@@](C)(O)C(=O)[C@@H](C)C/C=C/[C@H]3[C@@H]1O | – | inactive | Active | – | –
5 | COC(=O)[C@@]12C(=O)N[C@@H](Cc3ccccc3)[C@@H]1[C@H](C)C(C)=C[C@@H]2CCCOCc1ccccc1 | Active | Active | – | – | –
6 | COC(=O)[C@@]12C(=O)N[C@@H](Cc3ccccc3)[C@@H]1[C@H](C)[C@@](C)(Cl)[C@H](O)[C@@H]2CCOCCc1ccccc1 | Active | – | – | – | –
